The entries come from a sample that favours hits as a whole.
T cruzi growth-1: inhibitors of T. cruzi proliferation | inhibition, % at 8.34 µM | hit rate 5.9% among 77,000 | T. cruzi beta-gal in NIH3T3, GalScreen luminescence, 90 h;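 active = mean inhibition above about 93%, with at least 55% of replicates each passing it, limit read from the data, passing the limit was not always enough; inconclusive = only one of those two conditions holds; inactive = neither condition holds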
GASC1 inh: KDM4C (human) demethylase inhibition. Q9H3R0. GST-KDM4C 2-372, H3K9me3 peptide, LANCE TR-FRET. inhibition, % at 12.5 µM. hit rate 0.15% among 96,000. AID 720574;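 active = mean replicate inhibition above about 25%, with at least 55% of replicates also reaching it, limit read from the data, passing the limit was not always enough; inconclusive = only one of those two conditions met; inactive = neither condition met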
Target sequence (Q9H3R0 2-372 limits assumed): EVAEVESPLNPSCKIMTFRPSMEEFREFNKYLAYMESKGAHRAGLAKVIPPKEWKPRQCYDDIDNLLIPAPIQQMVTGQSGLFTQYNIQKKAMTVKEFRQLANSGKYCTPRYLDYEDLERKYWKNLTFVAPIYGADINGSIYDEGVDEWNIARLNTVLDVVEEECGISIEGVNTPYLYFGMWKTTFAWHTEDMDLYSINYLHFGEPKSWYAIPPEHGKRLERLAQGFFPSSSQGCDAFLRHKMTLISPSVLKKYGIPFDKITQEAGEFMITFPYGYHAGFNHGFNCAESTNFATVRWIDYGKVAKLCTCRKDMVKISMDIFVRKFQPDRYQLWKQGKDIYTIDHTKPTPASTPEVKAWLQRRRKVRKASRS
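Material: GST-tagged GASC-1 (JMJD2C) catalytic fragment, aa 2-372. Input: enzyme final amount 10 nM. Medium: HEPES buffer, pH 7.5, plus ascorbate. Reagent: H3K9me3 peptide substrate, Fe(II), 2-oxoglutarate. Doses: single dose. Times: reaction 30 min RT, detection step 1 h RT. Measured by: LANCE TR-FRET. Evaluation: Fall in 671/618 emission ratio as inhibition.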
IDH1 mut inh: inhibitors of human IDH1 R132H | hit rate 0.18% among 70,000 | O75874 | AID 624101 | inhibition, % at 10 µM | IDH1 R132H reductase, diaphorase/resazurin fluorescence, 60 min; in the data active = inhibition above about 34%; inconclusive = no clear call, values can overlap the other calls; inactive = below about 11%
T cruzi growth-2: blocks T. cruzi growth in NIH3T3 host cells | shares compounds with T cruzi growth-1 | T. cruzi beta-gal in NIH3T3, GalScreen luminescence, 90 h | inhibition, % at 8.35 µM | hit rate 72% among 5,600;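 active = mean replicate inhibition above about 95% and at least 55% of replicates individually reaching it, limit read from the data; inconclusive = only one of the two criteria is met; inactive = neither criterion is met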
T cruzi growth-3: Trypanosoma cruzi proliferation inhibition | shares compounds with T cruzi growth-1 | T. cruzi beta-gal in NIH3T3, GalScreen luminescence, 90 h | inhibition, % at 2.09 µM | hit rate 21% among 5,600 | AID 651740;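 active = mean inhibition above about 95%, with at least 55% of replicates also reaching it, limit read from the data; inconclusive = meets just one of the two conditions; inactive = meets neither condition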
3T3 cytotox: kills mouse NIH/3T3 fibroblasts. shares compounds with T cruzi growth-1. NIH/3T3 viability, CellTiter-Glo ATP luminescence, 90 h. cytotoxicity (signal decrease), % at 8.35 µM. hit rate 14% among 5,600. AID 651742;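 active = mean signal decrease across replicates above about 35% based on untreated-well scatter, with enough replicates individually passing, limit read from the data; inconclusive = no rule stated though some were filed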
NIH3T3 tox 2: cytotoxicity in mouse NIH/3T3 fibroblasts. NIH/3T3 viability, CellTiter-Glo ATP luminescence, 90 h. inhibition, % at 24.9 µM. shares compounds with T cruzi growth-1. hit rate 56% among 5,600. AID 651744;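 active = mean loss of cell viability signal at or above a set limit, and enough replicates individually reaching it; inconclusive = meets only the mean limit or only the replicate share; inactive = meets neither condition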
Of the large screens only hits and unclear results are named; the others gave an inactive call (follow-up assays come after a bar, where shown).

CCCC#Cc1ccc([C@@H]2[C@H]3CN(CC4CCOCC4)CCCCN3[C@H]2CO)cc1	none (no result: IDH1 mut inh)
Cc1ccc([N+](=O)[O-])cc1NS(=O)(=O)c1cccc(C(=O)Nc2ccccc2)c1	none (no result: T cruzi growth-1, GASC1 inh)
C[C@@H]1CN([C@@H](C)CO)S(=O)(=O)c2ccc(C#Cc3ccc(F)cc3)cc2O[C@@H]1CN(C)S(=O)(=O)c1ccc(F)cc1	T cruzi growth-1 113.8 (no result: IDH1 mut inh) | T cruzi growth-2 105.6 | T cruzi growth-3 114.6 | 3T3 cytotox inactive | NIH3T3 tox 2 43.1
Cc1ccccc1S(=O)(=O)N1CCCCN2[C@H](CO)[C@@H](c3ccc(-c4cccc(F)c4)cc3)[C@H]2C1	T cruzi growth-1 106.3 (no result: IDH1 mut inh) | T cruzi growth-2 103.5 | T cruzi growth-3 inactive | 3T3 cytotox inactive | NIH3T3 tox 2 75.8
O=C(C[C@H]1CC[C@H]2[C@@H](COC[C@@H](O)CN2C(=O)Nc2ccc(C(F)(F)F)cc2)O1)NCC1CCCCC1	none (no result: T cruzi growth-1, IDH1 mut inh)
Cc1noc(C)c1S(=O)(=O)Nc1cccc2c1O[C@@H](CN(C)Cc1ccccc1)[C@@H](C)CN([C@H](C)CO)C2=O	none
COC(=O)CN(c1cc(Cl)cc(Cl)c1)S(=O)(=O)c1ccccc1	none (no result: T cruzi growth-1, GASC1 inh)
CC(C)(C)[S@](=O)N1Cc2cc(C(=O)NCc3ccccc3F)nc(-c3cccc(-c4ccncc4)c3)c2[C@@H]1CCO	T cruzi growth-1 99 | T cruzi growth-2 102 | T cruzi growth-3 inactive | 3T3 cytotox inactive | NIH3T3 tox 2 103
COc1cccc(-c2ccc3c(c2)O[C@@H](CN(C)C(=O)C2CCC2)[C@@H](C)CN([C@H](C)CO)S3(=O)=O)c1	none
C[C@@H]1CN([C@H](C)CO)C(=O)c2cc(NC(=O)Cc3ccccc3)ccc2O[C@@H]1CN(C)Cc1ccc(Cl)c(Cl)c1	T cruzi growth-1 108.6 | T cruzi growth-2 109.3 | T cruzi growth-3 inactive | 3T3 cytotox inactive | NIH3T3 tox 2 93.3
Cc1ccc(-c2ccc3c(c2)O[C@@H](CN(C)C(=O)Nc2ccc(F)cc2)[C@@H](C)CN([C@H](C)CO)S3(=O)=O)cc1	T cruzi growth-1 121.8 (no result: IDH1 mut inh) | T cruzi growth-2 108.2 | T cruzi growth-3 inactive | 3T3 cytotox 55.4 | NIH3T3 tox 2 44.9
C[C@@H]1CCCCO[C@H](CN(C)S(=O)(=O)c2ccc(F)cc2)[C@@H](C)CN([C@H](C)CO)C(=O)c2cc(NC(=O)Nc3ccc(C(F)(F)F)cc3)ccc2O1	T cruzi growth-1 103 (no result: GASC1 inh) | T cruzi growth-2 109 | T cruzi growth-3 inactive | 3T3 cytotox inactive | NIH3T3 tox 2 51
C/C=C/c1ccc2c(c1)O[C@@H](CN(C)Cc1ccccc1)[C@@H](C)CN([C@H](C)CO)S2(=O)=O	none
COc1ccc(-n2nc3cc(C)c(NC(=S)NC(=O)COc4cccc(C)c4)cc3n2)cc1Cl	none (no result: T cruzi growth-1, GASC1 inh)
NC(=O)COc1ccccc1/C=N/NC(=O)c1cccc(C(=O)NO)c1	none (no result: T cruzi growth-1, GASC1 inh)
Cc1cccc(S(=O)(=O)N2CCCCN3[C@H](C2)[C@H](c2ccc(C#CC4CC4)cc2)[C@@H]3CO)c1	T cruzi growth-1 108 (no result: IDH1 mut inh) | T cruzi growth-2 109 | T cruzi growth-3 98 | 3T3 cytotox inactive | NIH3T3 tox 2 65
Cc1ccc(S(=O)(=O)N[C@@H](Cc2ccccc2)C(=O)NCCN=[N+]=[N-])cc1	none (no result: T cruzi growth-1, GASC1 inh)
Cc1ccccc1S(=O)(=O)N1CCCCN2[C@@H](CO)[C@@H](c3ccc(-c4cccc(F)c4)cc3)[C@@H]2C1	none (no result: IDH1 mut inh)
C[C@@H]1CN([C@H](C)CO)C(=O)c2cccc(NC(=O)Nc3ccc(C(F)(F)F)cc3)c2O[C@@H]1CN(C)Cc1ccc(C(F)(F)F)cc1	none
O=S(=O)(c1ccccc1)N1CCCCN2[C@@H](CO)[C@H](c3ccc(C#CC4CCCC4)cc3)[C@@H]2C1	none (no result: IDH1 mut inh)
C[C@@H]1CN([C@@H](C)CO)S(=O)(=O)c2ccc(C#Cc3ccccn3)cc2O[C@@H]1CN(C)Cc1ccccc1	T cruzi growth-1 108 | T cruzi growth-2 109 | T cruzi growth-3 inactive | 3T3 cytotox 43 | NIH3T3 tox 2 inactive
COc1cccc(NC(=O)CCCC(=O)O)c1	none (no result: T cruzi growth-1, GASC1 inh)
O=C(C[C@H]1C[C@@H]2c3cc(NC(=O)Nc4ccc(C(F)(F)F)cc4)ccc3O[C@@H]2[C@@H](CO)O1)NCc1ccc(Cl)cc1	none
COCC#Cc1ccc2c(c1)O[C@@H](CN(C)Cc1ccncc1)[C@H](C)CN([C@H](C)CO)S2(=O)=O	T cruzi growth-1 109 | T cruzi growth-2 100 | T cruzi growth-3 inactive | 3T3 cytotox inactive | NIH3T3 tox 2 63
